Among the data in ChEMBL document CHEMBL4145462, “Nitrogen-containing ecdysteroid derivatives vs. multi-drug resistance in cancer: Preparation and antitumor activity of oximes, oxime ethers and a lactam” (Eur J Med Chem, 2018) are CI values, retold here.

The first assay can be described thus: Synergistic cytotoxicity against mouse L5178 cells expressing human ABCB1 assessed as combination index at ED50 using 7.5:1 test compound to doxorubicin ratio after 48 hrs by MTT-based checkerboard microplate method. Type of assay: functional. In outline:
(§1)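 Checkerboard microplate combinations of compound with doxorubicin at constant molar ratios. 5 × 10^4 cells/well in McCoy's 5A, 48 h at 37°C, 5% CO2. MTT added to 0.5 mg/mL final for 4 h, SDS/HCl overnight, OD read at 540 and 630 nm. Combination indices derived per ratio for 50%, 75% and 90% growth inhibition by median-effect analysis.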
Take `C=CCO/N=C1/C=C2[C@H](CC[C@]3(C)[C@@H]([C@@]4(C)OC(C)(C)O[C@@H]4CCC(C)(C)O)CC[C@@]23O)[C@@]2(C)C[C@@H]3OC(C)(C)O[C@@H]3C[C@@H]12`: the CI was 0.2.

The nature of a further assay: Synergistic cytotoxicity against mouse L5178 cells expressing human ABCB1 assessed as combination index at ED75 using 7.5:1 test compound to doxorubicin ratio after 48 hrs by MTT-based checkerboard microplate method. Type of assay: functional. In outline:
as §1
For `C=CCO/N=C1/C=C2[C@H](CC[C@]3(C)[C@@H]([C@@]4(C)OC(C)(C)O[C@@H]4CCC(C)(C)O)CC[C@@]23O)[C@@]2(C)C[C@@H]3OC(C)(C)O[C@@H]3C[C@@H]12`, the CI amounted to 0.19.

Another assay is described as follows: Synergistic cytotoxicity against mouse L5178 cells expressing human ABCB1 assessed as combination index at ED90 using 7.5:1 test compound to doxorubicin ratio after 48 hrs by MTT-based checkerboard microplate method. Format: functional. The method, boiled down:
as §1
With `C=CCO/N=C1/C=C2[C@H](CC[C@]3(C)[C@@H]([C@@]4(C)OC(C)(C)O[C@@H]4CCC(C)(C)O)CC[C@@]23O)[C@@]2(C)C[C@@H]3OC(C)(C)O[C@@H]3C[C@@H]12`, the CI turned out to be 0.19.

The next assay is described as follows: Synergistic cytotoxicity against mouse L5178 cells assessed as combination index at ED75 using 37.5:1 test compound to doxorubicin ratio after 48 hrs by MTT-based checkerboard microplate method. Format: functional. In outline: as §1
Consider `C=CCO/N=C1/C=C2[C@H](CC[C@]3(C)[C@@H]([C@@]4(C)OC(C)(C)O[C@@H]4CCC(C)(C)O)CC[C@@]23O)[C@@]2(C)C[C@@H]3OC(C)(C)O[C@@H]3C[C@@H]12`, for which the CI was determined as 1.11.

Another assay can be described thus: Synergistic cytotoxicity against mouse L5178 cells expressing human ABCB1 assessed as combination index at ED75 using 3.75:1 test compound to doxorubicin ratio after 48 hrs by MTT-based checkerboard microplate method. Type of assay: functional. In outline: as §1
For the molecule `C=CCO/N=C1/C=C2[C@H](CC[C@]3(C)[C@@H]([C@@]4(C)OC(C)(C)O[C@@H]4CCC(C)(C)O)CC[C@@]23O)[C@@]2(C)C[C@@H]3OC(C)(C)O[C@@H]3C[C@@H]12`, the CI turned out to be 0.19.

The nature of the next assay: Synergistic cytotoxicity against mouse L5178 cells expressing human ABCB1 assessed as combination index at ED90 using 3.75:1 test compound to doxorubicin ratio after 48 hrs by MTT-based checkerboard microplate method. Type of assay: functional. The method, boiled down:
as §1
For the molecule `C=CCO/N=C1/C=C2[C@H](CC[C@]3(C)[C@@H]([C@@]4(C)OC(C)(C)O[C@@H]4CCC(C)(C)O)CC[C@@]23O)[C@@]2(C)C[C@@H]3OC(C)(C)O[C@@H]3C[C@@H]12`, the CI is listed as 0.16.

A short description of another assay: Synergistic cytotoxicity against mouse L5178 cells assessed as combination index at ED50 using 75:1 test compound to doxorubicin ratio after 48 hrs by MTT-based checkerboard microplate method. Type of assay: functional. The method, boiled down:
as §1
Turning to `C=CCO/N=C1/C=C2[C@H](CC[C@]3(C)[C@@H]([C@@]4(C)OC(C)(C)O[C@@H]4CCC(C)(C)O)CC[C@@]23O)[C@@]2(C)C[C@@H]3OC(C)(C)O[C@@H]3C[C@@H]12`, the CI was 0.7.

Another assay is described as follows: Synergistic cytotoxicity against mouse L5178 cells assessed as combination index at ED75 using 75:1 test compound to doxorubicin ratio after 48 hrs by MTT-based checkerboard microplate method. Type of assay: functional. In outline:
as §1
Take `C=CCO/N=C1/C=C2[C@H](CC[C@]3(C)[C@@H]([C@@]4(C)OC(C)(C)O[C@@H]4CCC(C)(C)O)CC[C@@]23O)[C@@]2(C)C[C@@H]3OC(C)(C)O[C@@H]3C[C@@H]12`: the CI turned out to be 0.83.

Another assay can be described thus: Synergistic cytotoxicity against mouse L5178 cells assessed as combination index at ED90 using 75:1 test compound to doxorubicin ratio after 48 hrs by MTT-based checkerboard microplate method. Type of assay: functional. The method, boiled down: as §1
On to `C=CCO/N=C1/C=C2[C@H](CC[C@]3(C)[C@@H]([C@@]4(C)OC(C)(C)O[C@@H]4CCC(C)(C)O)CC[C@@]23O)[C@@]2(C)C[C@@H]3OC(C)(C)O[C@@H]3C[C@@H]12`, for which the CI is reported as 1.03.

A short description of the next assay: Synergistic cytotoxicity against mouse L5178 cells expressing human ABCB1 assessed as combination index at ED75 using 60:1 test compound to doxorubicin ratio after 48 hrs by MTT-based checkerboard microplate method. Type of assay: functional. In outline: as §1
Take `C=CCO/N=C1/C=C2[C@H](CC[C@]3(C)[C@@H]([C@@]4(C)OC(C)(C)O[C@@H]4CCC(C)(C)O)CC[C@@]23O)[C@@]2(C)C[C@@H]3OC(C)(C)O[C@@H]3C[C@@H]12`: the CI amounted to 0.32.

A short description of a further assay: Synergistic cytotoxicity against mouse L5178 cells expressing human ABCB1 assessed as combination index at ED90 using 60:1 test compound to doxorubicin ratio after 48 hrs by MTT-based checkerboard microplate method. Format: functional. The method, boiled down: as §1
As for `C=CCO/N=C1/C=C2[C@H](CC[C@]3(C)[C@@H]([C@@]4(C)OC(C)(C)O[C@@H]4CCC(C)(C)O)CC[C@@]23O)[C@@]2(C)C[C@@H]3OC(C)(C)O[C@@H]3C[C@@H]12`, the CI came out at 0.35.

A short description of the next assay: Synergistic cytotoxicity against mouse L5178 cells assessed as combination index at ED75 using 300:1 test compound to doxorubicin ratio after 48 hrs by MTT-based checkerboard microplate method. Type of assay: functional. The method, boiled down:
as §1
Regarding `C=CCO/N=C1/C=C2[C@H](CC[C@]3(C)[C@@H]([C@@]4(C)OC(C)(C)O[C@@H]4CCC(C)(C)O)CC[C@@]23O)[C@@]2(C)C[C@@H]3OC(C)(C)O[C@@H]3C[C@@H]12`, the CI worked out at 1.18.

A further assay can be described thus: Synergistic cytotoxicity against mouse L5178 cells assessed as combination index at ED90 using 300:1 test compound to doxorubicin ratio after 48 hrs by MTT-based checkerboard microplate method. Format: functional. In outline:
as §1
In the case of `C=CCO/N=C1/C=C2[C@H](CC[C@]3(C)[C@@H]([C@@]4(C)OC(C)(C)O[C@@H]4CCC(C)(C)O)CC[C@@]23O)[C@@]2(C)C[C@@H]3OC(C)(C)O[C@@H]3C[C@@H]12`, the CI turned out to be 1.55.
